The structures appear in SMILES notation.

Data set [1] can be described thus: Cytotoxicity against human lymphocytes assessed as LDH release at antiproliferative IC50 after 24 hrs. The format is cell-based. The settings on record: lymphocyte. Put shortly:
(§1)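 Membrane damage was measured as LDH released into the culture supernatant 24 h after treatment; Triton X-100 lysis served as the total-lysis reference and DMSO as the vehicle control. For HeLa, CaSki and ViBo, 7500 cells/well were seeded and the medium was replaced after 24 h before treatment. Data are mean ± SD of three independent experiments in triplicate, analyzed by ANOVA with Tukey's test.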

For data set [2], the system named is HeLa. The data set is described as follows: Cytotoxicity against human HeLa cells assessed as LDH release at antiproliferative IC50 after 24 hrs. Type of data set: cell-based. Put shortly:
as §1
Background: Release of lactate dehydrogenase indicates damage to the cell membrane.

Data set [3] relates to HeLa. The data set is described as follows: Antiproliferative activity against human HeLa cells after 24 hrs by crystal violet staining-based method. Type of data set: functional, cell-based. Put shortly: (§2)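 Cells were cultured in RPMI-1640 with 5% newborn calf serum and benzylpenicillin at 37 °C, 5% CO2, and used in exponential growth. Cells were seeded at 7500/well, grown 24 h, then exposed to a concentration range. Controls received 1% DMSO vehicle. After 24 h, growth was read by crystal violet staining as absorbance at 590 nm, and IC50 was derived.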

In another data set the test system is ViBo. Briefly: (§3) Antiproliferative activity against human ViBo cells after 24 hrs by crystal violet staining-based method. The format is functional, cell-based. An outline of the steps:
as §2

Data set [4] can be described thus: as §3. Type of data set: functional, cell-based. Put shortly: as §2
Data set [5] deals with Ca-Ski. Briefly: Antiproliferative activity against human CaSki cells after 24 hrs by crystal violet staining-based method. Type of data set: functional, cell-based. Put shortly:
as §2

Data set [6] deals with Ca-Ski. Briefly: Cytotoxicity against human CaSki cells assessed as LDH release at antiproliferative IC50 after 24 hrs. Type of data set: cell-based. Put shortly: as §1
The nature of data set [7]: Cytotoxicity against human ViBo cells assessed as LDH release at antiproliferative IC50 after 24 hrs. Type of data set: cell-based. Put shortly: as §1
Another data set deals with PBMC. Briefly: Antiproliferative activity against PHA-stimulated and CFSE-labeled human PBMC assessed as proliferation of enriched lymphocyte population at antiproliferative IC50 after 72 hrs by flow cytometric analysis (reference value: 90.13%). Type of data set: cell-based. Put shortly: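 Enriched lymphocytes from a normal blood donor were obtained by removing cells adherent after 1 h at 37 °C, 5% CO2, then resuspended in RPMI-1640 at 1 × 10⁶ cells/mL. Cells were CFSE-labeled for 15 min at room temperature in the dark, PHA-stimulated and/or treated, and plated at 2 × 10⁵ cells/well with five replicates. After 72 h at 37 °C, cells were PBS-washed, fixed in 1% formaldehyde, and analyzed by flow cytometry (≥20,000 events).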

As to `C[C@@H]1CC[C@@]2(OC1)O[C@H]1C[C@H]3[C@@H]4CC=C5C[C@@H](O[C@@H]6O[C@H](CO)[C@@H](O)[C@H](O)[C@H]6N)CC[C@]5(C)[C@H]4CC[C@]3(C)[C@H]1[C@@H]2C.Cl`, the Activity result is listed as “Non-toxic” in data set [1]; “Non-toxic” with HeLa [2]; “Non-toxic” with Ca-Ski [6]; “Non-toxic” in [7]; 78.76% in the data set on PBMC. Further, the half-inhibitory concentration (IC50) (usually the concentration at which inhibition is half-maximal) was determined as 41 µM in the data set with HeLa [3], 82 µM in data set [4] and 41 µM with Ca-Ski [5]. For the same compound, the inhibition result with HeLa [3], in the data set with ViBo and with Ca-Ski [5] was “Dose-dependent effect” throughout.
Consider `CC(=O)N[C@H]1[C@H](O[C@H]2CC[C@@]3(C)[C@@H](CC[C@@H]4[C@@H]3CC(=O)[C@]3(C)[C@@H]5[C@H](C[C@@H]43)O[C@]3(CC[C@@H](C)CO3)[C@H]5C)C2)O[C@H](CO)[C@@H](O)[C@@H]1O`, for which the Activity entry is reported as “Non-toxic” in data set [1]; “Non-toxic” in the data set on HeLa [2]; “Non-toxic” with Ca-Ski [6]; “Non-toxic” in data set [7]; 75.59% in the data set with PBMC. The IC50 with HeLa [3] is 129 µM; in [4], over 142 µM; in the data set with Ca-Ski [5], 136 µM. Besides, the inhibition result in the data set on HeLa [3], in the data set on ViBo and with Ca-Ski [5] was “Dose-dependent effect” in each case.
As for `CC(=O)N[C@H]1[C@H](O[C@H]2CC[C@@]3(C)C(=CC[C@H]4[C@@H]5C[C@@H]6O[C@]7(CC[C@@H](C)CO7)[C@@H](C)[C@@H]6[C@@]5(C)CC[C@@H]43)C2)O[C@H](CO)[C@@H](O)[C@@H]1O`, the Activity entry was “Non-toxic” in data set [1]; “Non-toxic” in the data set with HeLa [2]; “Non-toxic” with Ca-Ski [6]; “Non-toxic” in data set [7]; 72.58% in the data set on PBMC. In addition, the IC50 in the data set on HeLa [3] came out at 81 µM; in data set [4], 81 µM; with Ca-Ski [5], 80 µM. The inhibition entry in the data set with HeLa [3], with ViBo and in the data set on Ca-Ski [5] was “Dose-dependent effect” each time.

Source of the values: ChEMBL document CHEMBL2069284, “Synthesis and selective anticancer activity of steroidal glycoconjugates” (Eur J Med Chem, 2012).
